ChEMBL document CHEMBL4184228, “Reversed isoniazids: Design, synthesis and evaluation against Mycobacterium tuberculosis” (Bioorg Med Chem, 2018)
≈ marks a conversion by molar mass, not a printed value. Calls of active or inactive are those of the source.

Experiments:
[1] = system: Mycobacterium tuberculosis; test: Antimycobacterial activity against Mycobacterium tuberculosis H37Rv by two fold serial dilution based fluorescence assay; assay type: functional
Summary of the method: (§1)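 MGIT 960 (BACTEC) broth assay in 7H9 with 1% OADC and 0.05% Tween 80. Compounds are 10 mM DMSO stocks, two-fold serially diluted, final DMSO ≤1.2%, top concentration 10 µM. Tubes incubated at 37°C with growth units read daily. MIC99 is set against a 1% drug-free growth control tube.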

[2] = system: Mycobacterium tuberculosis; test: Antimycobacterial activity against XDR Mycobacterium tuberculosis isolate TT149 at 10 uM by two fold serial dilution based fluorescence assay; assay type: functional; summary of the method: as §1
[3] = system: Mycobacterium tuberculosis; test: Antimycobacterial activity against XDR Mycobacterium tuberculosis isolate X_3 at 10 uM by two fold serial dilution based fluorescence assay; assay type: functional; summary of the method: as §1
[4] = system: Mycobacterium tuberculosis; test: Antimycobacterial activity against XDR Mycobacterium tuberculosis isolate X_61 by two fold serial dilution based fluorescence assay; assay type: functional; summary of the method: as §1
[5] = system: Mycobacterium tuberculosis; test: Antimycobacterial activity against XDR Mycobacterium tuberculosis isolate X_60 by two fold serial dilution based fluorescence assay; assay type: functional; summary of the method: as §1
CHO = test: Cytotoxicity against CHO cells; assay type: cell-based; conditions: Cricetulus griseus
[6] = Cytotoxicity against human THP1 cells assessed as decrease in cell viability after 24 hrs by MTT assay; assay type: cell-based; conditions: THP-1 cells
Summary of the method: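 THP-1 cells at 1.5 x 10^4/well are exposed to a range of compound concentrations for 24 h. MTT is then added for 4 h at 37°C, followed by solubilisation buffer for 30 min. A570 is read. Cytotoxicity % = 100 − [100 × (OD with drug/OD without drug)]. An IC20 cut-off is used to set concentrations for the macrophage work.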

## O=C(NNCCCNCCCN1c2ccccc2Sc2ccc(Cl)cc21)c1ccncc1
[1]
  MIC99: 5 µM (≈ 2.34 µg/mL)
[2]
  Activity: inactive
[3]
  Activity: inactive

## O=C(NNCCCN1CCC(=C2c3ccccc3Sc3ccccc32)CC1)c1ccncc1
[1]
  MIC99: 1.25 µM (≈ 0.571 µg/mL)
[4]
  MIC99: 2.5 µM (≈ 1.14 µg/mL)
[5]
  MIC99: > 10 µM
CHO
  IC50: 152 µM
[2]
  Activity: inactive
[3]
  Activity: inactive

## O=C(NNCCCN1CCC(=C2c3ccccc3C=Cc3ccccc32)CC1)c1ccncc1
[1]
  MIC99: 1.25 µM (≈ 0.563 µg/mL)
[4]
  MIC99: 5 µM (≈ 2.25 µg/mL)
[5]
  MIC99: > 10 µM
CHO
  IC50: 148 µM
[2]
  Activity: inactive
[3]
  Activity: inactive

## O=C(NNCCCN1c2ccccc2Sc2ccc(Cl)cc21)c1ccncc1
[1]
  MIC99: 0.25 µM (≈ 0.103 µg/mL)
[2]
  Activity: inactive
[3]
  Activity: inactive
[6]
  IC20 at 24 h: 24.4 µM

## O=C(NNCCCN1CCN(C2c3ccccc3CCc3ccccc32)CC1)c1ccncc1
[1]
  MIC99: 5 µM (≈ 2.28 µg/mL)
[2]
  Activity: inactive
[3]
  Activity: inactive

## O=C(NNCCCN1CCN(CC(O)(c2ccccc2)c2ccccc2)CC1)c1ccncc1
[1]
  MIC99: 1.25 µM (≈ 0.574 µg/mL)
[4]
  MIC99: 5 µM (≈ 2.3 µg/mL)
[5]
  MIC99: > 10 µM
CHO
  IC50: 174 µM
[2]
  Activity: inactive
[3]
  Activity: inactive

## O=C(NNCCCN1CCN(C(c2ccccc2)(c2ccccc2)c2ccccc2)CC1)c1ccncc1
[1]
  MIC99: 1.25 µM (≈ 0.632 µg/mL)
[4]
  MIC99: 2.5 µM (≈ 1.26 µg/mL)
[5]
  MIC99: 2.5 µM (≈ 1.26 µg/mL)
CHO
  IC50: 97.6 µM
[2]
  Activity: inactive
[3]
  Activity: inactive

## O=C(NNCCCN1c2ccccc2Sc2ccc(Cl)cc21)c1ccccc1
[1]
  MIC99: > 10 µM
[2]
  Activity: inactive
[3]
  Activity: inactive
[6]
  IC20 at 24 h: > 100 µM

## CN(C)CCCN1c2ccccc2Sc2ccc(Cl)cc21 [CHLORPROMAZINE]
[6]
  IC20 at 24 h: 4 µM

## O=C(NNCCCN1CCC(N2c3ccccc3Sc3ccccc32)CC1)c1ccncc1
[1]
  MIC99: 5 µM (≈ 2.3 µg/mL)
[4]
  MIC99: 2.5 µM (≈ 1.15 µg/mL)
[5]
  MIC99: > 10 µM
CHO
  IC50: 122 µM
[2]
  Activity: inactive
[3]
  Activity: inactive

## NNC(=O)c1ccncc1 [ISONIAZID]
[1]
  MIC99: 0.73 µM (≈ 0.1 µg/mL)
[4]
  MIC99: 2.5 µM (≈ 0.343 µg/mL)
[5]
  MIC99: > 10 µM
CHO
  IC50: > 100 µM
[2]
  MIC99: > 10 µM
[3]
  MIC99: > 10 µM
[6]
  IC20 at 24 h: > 100 µM

## O=C(NNCCCN1CCN(C(c2ccccc2)c2ccccc2)CC1)c1ccncc1
[1]
  MIC99: 5 µM (≈ 2.15 µg/mL)
[4]
  MIC99: 5 µM (≈ 2.15 µg/mL)
[5]
  MIC99: > 10 µM
CHO
  IC50: 48.1 µM
[2]
  Activity: inactive
[3]
  Activity: inactive

## O=C(NNCCCNCCCN1c2ccccc2Sc2ccccc21)c1ccncc1
[1]
  MIC99: 5 µM (≈ 2.17 µg/mL)
[2]
  Activity: inactive
[3]
  Activity: inactive

## O=C(NNCCCN1CCC(=C2c3ccccc3Sc3ccc(Cl)cc32)CC1)c1ccncc1
[1]
  MIC99: 0.625 µM (≈ 0.307 µg/mL)
[4]
  MIC99: 2.5 µM (≈ 1.23 µg/mL)
[5]
  MIC99: > 10 µM
CHO
  IC50: 296 µM
[2]
  Activity: inactive
[3]
  Activity: inactive

## O=C(NNCCCN1c2ccccc2Sc2ccccc21)c1ccncc1
[1]
  MIC99: 1 µM (≈ 0.376 µg/mL)
[2]
  Activity: inactive
[3]
  Activity: inactive
[6]
  IC20 at 24 h: > 100 µM

## O=C(NNCCCN1c2ccccc2Sc2ccccc21)c1ccccc1
[1]
  MIC99: > 10 µM
[2]
  Activity: inactive
[3]
  Activity: inactive
[6]
  IC20 at 24 h: > 100 µM

## O=C(NNCCCN1c2ccccc2CCc2ccccc21)c1ccncc1
[1]
  MIC99: 1 µM (≈ 0.372 µg/mL)
[2]
  Activity: inactive
[3]
  Activity: inactive
[6]
  IC20 at 24 h: > 100 µM

## O=C(NNCCCN1CCC(N2c3ccccc3Sc3ccc(Cl)cc32)CC1)c1ccncc1
[1]
  MIC99: 1 µM (≈ 0.494 µg/mL)
[4]
  MIC99: > 10 µM
[5]
  MIC99: > 10 µM
CHO
  IC50: 37.4 µM
[2]
  Activity: inactive
[3]
  Activity: inactive
[6]
  IC20 at 24 h: 2.2 µM
